Source: ChEMBL document CHEMBL3992520, “Development of the First Two-Pore Domain Potassium Channel TWIK-Related K+ Channel 1-Selective Agonist Possessing in Vivo Antinociceptive Activity” (J Med Chem, 2017)

Experiments:
Mus musculus [1] = test: Antinociceptive activity in wild-type C57Bl/6J mouse assessed as increase in thermal-stimulus induced paw withdrawal latency at 60 mg/kg, sc measured after 30 mins by hot plate method relative to control; format: functional
Method in brief: (§1)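 TREK-1−/− and wild-type C57Bl/6J littermates came from heterozygous crosses, n=7. Dose was 60 mg/kg s.c. The 52 °C hotplate measured paw-lick latency, 30 s cut-off, with baseline from two stable pre-dose latencies.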

[2] = molecular target: Potassium channel subfamily K member 9 (Homo sapiens) (UniProt Q9NPC2); test: Agonist activity at TASK3 (unknown origin) expressed in HEK293 cells assessed as increase in K+ current at 20 uM measured at +60 mV by whole-cell patch clamp method relative to control; format: cell-based
Chain of Potassium channel subfamily K member 9 (Homo sapiens) (Q9NPC2 whole entry): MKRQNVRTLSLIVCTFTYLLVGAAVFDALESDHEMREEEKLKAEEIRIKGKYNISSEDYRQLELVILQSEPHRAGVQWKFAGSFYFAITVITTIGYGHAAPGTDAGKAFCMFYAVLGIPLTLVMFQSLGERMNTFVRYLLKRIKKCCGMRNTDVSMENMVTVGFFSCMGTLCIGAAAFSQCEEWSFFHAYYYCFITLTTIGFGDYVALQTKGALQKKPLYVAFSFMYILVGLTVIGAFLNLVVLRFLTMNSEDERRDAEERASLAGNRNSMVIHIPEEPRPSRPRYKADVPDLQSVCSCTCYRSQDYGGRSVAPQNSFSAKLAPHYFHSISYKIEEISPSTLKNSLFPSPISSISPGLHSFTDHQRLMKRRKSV

Mus musculus [3] = test: Antinociceptive activity in CD1 mouse assessed as increase in thermal-stimulus induced paw withdrawal latency at 60 mg/kg, sc measured after 45 mins by hot plate method relative to control; format: functional
Method in brief: (§2)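 Male CD1 mice (20-25 g), n=8 per group, given 60 mg/kg s.c. After 5 min acclimatization on a plate at room temperature, mice were placed on a 52 °C hotplate. Latency to forepaw or hindpaw licking or hindpaw flicking was recorded, with a 30 s cut-off. Latency was taken after two consecutive stable baselines, then 30 and 45 min post-dose. Effect = (postdrug − predrug latency)/predrug latency ×100.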

Mus musculus [4] = test: Antinociceptive activity in TREK1 deficient C57Bl/6J mouse assessed as increase in thermal-stimulus induced paw withdrawal latency at 60 mg/kg, sc measured after 45 mins by hot plate method relative to control; format: functional; method in brief: as §1
Mus musculus [5] = test: Antinociceptive activity in CD1 mouse assessed as inhibition of acetic acid-induced writhes at 10 mg/kg, sc pretreated for 15 mins followed by acetic acid challenge measured within 20 mins relative to control; format: functional
Method in brief: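 Male CD1 mice (20-25 g), n=8 per group, dosed at 10 mg/kg s.c. or with vehicle (5% Tween 80 in 0.9% saline). Dosing was 15 min before i.p. 0.6% acetic acid (10 mL/kg). Abdominal writhes were counted for 20 min. Effect = (mean control writhes − mean test writhes)/mean control writhes ×100.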

[6] = molecular target: T1, Potassium channel subfamily K member 4 (Homo sapiens) (UniProt Q9NYG8); test: Agonist activity at TRAAK (unknown origin) expressed in HEK293 cells assessed as increase in K+ current at 20 uM measured at +60 mV by whole-cell patch clamp method relative to control; format: cell-based
T1 sequence (whole entry): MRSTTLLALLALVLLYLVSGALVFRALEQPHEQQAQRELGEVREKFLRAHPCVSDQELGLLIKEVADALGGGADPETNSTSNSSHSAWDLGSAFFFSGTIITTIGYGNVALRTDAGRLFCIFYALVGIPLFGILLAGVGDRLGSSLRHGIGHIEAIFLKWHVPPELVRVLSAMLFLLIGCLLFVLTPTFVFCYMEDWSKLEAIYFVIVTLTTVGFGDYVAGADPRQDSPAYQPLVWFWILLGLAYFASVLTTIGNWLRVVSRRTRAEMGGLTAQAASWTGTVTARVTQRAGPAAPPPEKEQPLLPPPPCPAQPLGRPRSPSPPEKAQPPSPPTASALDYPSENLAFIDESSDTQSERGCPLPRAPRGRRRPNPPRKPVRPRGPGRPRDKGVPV

Mus musculus [7] = test: In vivo activation of TREK1 in C57Bl/6J mouse assessed as increase in thermal-stimulus induced paw withdrawal latency at 60 mg/kg, sc measured after 30 mins by hot plate method relative to control; format: functional; method in brief: as §1
Mus musculus [8] = test: Antinociceptive activity in wild-type C57Bl/6J mouse assessed as increase in thermal-stimulus induced paw withdrawal latency at 60 mg/kg, sc measured after 45 mins by hot plate method relative to control; format: functional; method in brief: as §1
[9] = molecular target: T2, Potassium channel subfamily K member 2 (Homo sapiens) (UniProt O95069); test: Agonist activity at human TREK1 expressed in HEK293 cells assessed as increase in K+ current at 20 uM measured at +60 mV by whole-cell patch clamp method relative to control; format: cell-based
T2 sequence (whole entry): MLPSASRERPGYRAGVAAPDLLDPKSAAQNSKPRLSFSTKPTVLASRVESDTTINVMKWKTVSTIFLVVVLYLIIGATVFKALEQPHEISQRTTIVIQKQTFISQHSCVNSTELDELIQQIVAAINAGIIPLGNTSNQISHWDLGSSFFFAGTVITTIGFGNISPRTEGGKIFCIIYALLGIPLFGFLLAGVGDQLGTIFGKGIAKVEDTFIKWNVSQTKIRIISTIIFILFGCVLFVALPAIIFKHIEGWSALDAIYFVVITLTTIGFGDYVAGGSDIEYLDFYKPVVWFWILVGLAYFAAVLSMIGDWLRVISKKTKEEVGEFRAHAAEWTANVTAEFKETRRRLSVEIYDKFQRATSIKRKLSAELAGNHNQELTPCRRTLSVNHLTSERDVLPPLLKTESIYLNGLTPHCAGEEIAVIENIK
Method in brief: (§3)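 Human TREK-1 (kcnk2) in pIRES2-eGFP was stably expressed in HEK-293 cells under G418 selection, and cells were used 4–48 h after plating. Bath (mM): 140 NaCl, 10 TEA-Cl, 5 KCl, 3 MgCl2, 1 CaCl2, 10 HEPES, pH 7.4. Pipette (mM): 155 KCl, 3 MgCl2, 5 EGTA, 10 HEPES, pH 7.2. Holding was −80 mV, with a step to −100 mV then a 400 ms ramp to +60 mV every 5 s. Read-out was the ratio Imax/I0 taken from I/V curves. Stocks were 20 mM in DMSO.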

[10] = molecular target: T3, Potassium channel subfamily K member 10 (Homo sapiens) (UniProt P57789); test: Agonist activity at TREK-2 (unknown origin) expressed in HEK293 cells assessed as increase in K+ current at 20 uM measured at +60 mV by whole-cell patch clamp method relative to control; format: cell-based
T3 sequence (whole entry): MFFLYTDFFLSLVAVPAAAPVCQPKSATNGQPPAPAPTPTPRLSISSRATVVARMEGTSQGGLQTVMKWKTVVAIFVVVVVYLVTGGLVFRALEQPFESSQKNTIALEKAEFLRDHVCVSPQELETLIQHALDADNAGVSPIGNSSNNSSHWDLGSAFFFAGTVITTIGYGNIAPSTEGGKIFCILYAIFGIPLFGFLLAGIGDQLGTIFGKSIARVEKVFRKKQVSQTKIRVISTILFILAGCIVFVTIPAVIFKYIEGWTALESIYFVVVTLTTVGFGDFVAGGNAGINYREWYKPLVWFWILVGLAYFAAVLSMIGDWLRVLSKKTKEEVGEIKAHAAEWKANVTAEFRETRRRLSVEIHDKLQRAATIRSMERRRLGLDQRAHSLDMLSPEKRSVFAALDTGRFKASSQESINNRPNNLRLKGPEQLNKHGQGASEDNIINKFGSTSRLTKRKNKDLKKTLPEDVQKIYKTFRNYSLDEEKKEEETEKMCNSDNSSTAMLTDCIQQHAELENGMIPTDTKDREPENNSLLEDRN

Mus musculus [11] = test: In vivo activation of TREK1 in C57Bl/6J mouse assessed as increase in thermal-stimulus induced paw withdrawal latency at 60 mg/kg, sc measured after 45 mins by hot plate method relative to control; format: functional; method in brief: as §1
Mus musculus [12] = test: Antinociceptive activity in CD1 mouse assessed as increase in thermal-stimulus induced paw withdrawal latency at 60 mg/kg, sc measured after 30 mins by hot plate method relative to control; format: functional; method in brief: as §2
Mus musculus [13] = test: Antinociceptive activity in TREK1 deficient C57Bl/6J mouse assessed as increase in thermal-stimulus induced paw withdrawal latency at 60 mg/kg, sc measured after 30 mins by hot plate method relative to control; format: functional; method in brief: as §1
Mus musculus [14] = test: Antinociceptive activity in CD1 mouse assessed as increase in thermal-stimulus induced paw withdrawal latency at 3 mg/kg, sc measured after 30 mins by hot plate method relative to control; format: functional
Method in brief: (§4)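 Male CD1 mice (20–25 g), groups of 8, scored blind. After 5 min on a room-temperature plate, mice are placed on a 52 °C hotplate. Latency is the time to licking of fore- or hindpaws or flicking of hindpaws, with a 30 s cut-off. Two consecutive stable baseline latencies are taken, then latency is read 30 and 45 min after s.c. injection. % effect = (post − pre)/pre × 100.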

Mus musculus [15] = test: Antinociceptive activity in CD1 mouse assessed as increase in thermal-stimulus induced paw withdrawal latency at 3 mg/kg, sc measured after 45 mins by hot plate method relative to control; format: functional; method in brief: as §4
[16] = molecular target: T4, Potassium channel subfamily K member 2 (Bos taurus) (UniProt Q8HY88); test: Agonist activity at TREK1 in bovine AZF cells assessed as increase in K+ current at 40 uM by whole-cell patch clamp method relative to control; format: cell-based
T4 sequence (whole entry): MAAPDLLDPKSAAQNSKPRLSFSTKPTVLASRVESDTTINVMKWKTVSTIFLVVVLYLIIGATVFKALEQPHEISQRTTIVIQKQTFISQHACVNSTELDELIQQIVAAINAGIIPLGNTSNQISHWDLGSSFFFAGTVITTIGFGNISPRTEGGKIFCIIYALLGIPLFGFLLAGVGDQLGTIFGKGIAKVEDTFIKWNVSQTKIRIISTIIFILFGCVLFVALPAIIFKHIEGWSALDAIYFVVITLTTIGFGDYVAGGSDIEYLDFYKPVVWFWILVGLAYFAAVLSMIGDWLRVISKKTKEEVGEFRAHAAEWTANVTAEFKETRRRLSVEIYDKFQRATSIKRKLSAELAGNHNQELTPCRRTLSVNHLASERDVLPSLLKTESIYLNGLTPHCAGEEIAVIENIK

Liver = test: Drug metabolism in rat liver microsomes assessed as (E)-2-Cyano-3-(3,4-dihydroxyphenyl)acrylic acid formation at 40 mM in presence of NADPH-cofactor measured after 24 hrs by HPLC analysis; format: ADME, microsome; settings: 40000 µM
Method in brief: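 Incubation mix: rat liver microsomes (20 mg/mL stock), phosphate buffer pH 7.4 and NADPH (40 mM stock). Drug was added from a 40 mM DMSO stock. Samples were vortexed and incubated at 37 °C with stirring.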

[17] = Half life in rat liver microsomes at 40 mM in presence of NADPH-cofactor by HPLC analysis; format: ADME, microsome
[18] = molecular target: T2, Potassium channel subfamily K member 2 (Homo sapiens); test: Agonist activity at human TREK1 expressed in xenopus oocytes assessed as increase in K+ current at 20 uM measured at 0 mV by double microelectrode method relative to control; format: cell-based
[19] = molecular target: T2, Potassium channel subfamily K member 2 (Homo sapiens); test: Agonist activity at human TREK1 expressed in HEK293 cells assessed as increase in K+ current at 100 uM measured at +60 mV by whole-cell patch clamp method relative to control; format: cell-based; method in brief: as §3
[20] = molecular target: T2, Potassium channel subfamily K member 2 (Homo sapiens); test: Agonist activity at human TREK1 expressed in HEK293 cells assessed as increase in K+ current at 10 uM measured at +60 mV by whole-cell patch clamp method relative to control; format: cell-based; method in brief: as §3
[21] = molecular target: T3, Potassium channel subfamily K member 10 (Homo sapiens); test: Agonist activity at TREK-2 (unknown origin) expressed in HEK293 cells assessed as increase in K+ current at 10 uM measured at +60 mV by whole-cell patch clamp method relative to control; format: cell-based
[22] = molecular target: Potassium channel subfamily K member 9 (Homo sapiens) (UniProt Q9NPC2); test: Agonist activity at TASK3 (unknown origin) expressed in HEK293 cells assessed as increase in K+ current at 10 uM measured at +60 mV by whole-cell patch clamp method relative to control; format: cell-based
[23] = molecular target: T1, Potassium channel subfamily K member 4 (Homo sapiens); test: Agonist activity at TRAAK (unknown origin) expressed in HEK293 cells assessed as increase in K+ current at 10 uM measured at +60 mV by whole-cell patch clamp method relative to control; format: cell-based

Structure (SMILES)	Activity (Mus musculus [1]) [%]	Activity (Mus musculus [3]) [%]	Activity (Mus musculus [4]) [%]	inhibition in vivo at 10 mg/kg (Mus musculus [5]) [%]	Activity (Mus musculus [7]) [%]	Activity (Mus musculus [8]) [%]	Activity (Mus musculus [11]) [%]	Activity (Mus musculus [12]) [%]	Activity (Mus musculus [13]) [%]	other results
N#C/C(=C\c1ccoc1)C(=O)Nc1ccccc1	24.8	148.6	35.1	48	0	22.1	0	107.7	29.2	fold change (FC) [2]: 0.5; fold change (FC) [6]: 1; fold change (FC) [9]: 4.64; fold change (FC) [10]: 3
CN1CC[C@]23c4c5ccc(O)c4O[C@H]2[C@@H](O)C=C[C@H]3[C@H]1C5 [MORPHINE]	98.6	–	94.6	–	12.6	124.5	24.3	–	86.7	Activity (Mus musculus [14]): 185%; Activity (Mus musculus [15]): 159.7%
O=C(O)/C=C/c1ccc(O)c(O)c1	–	–	–	–	–	–	–	–	–	fold change (FC) [16]: 1
CCOC(=O)/C(C#N)=C/c1ccc(O)c(O)c1	–	21.8	–	57.8	–	–	–	34.6	–	Drug metabolism (Liver): Metabolite_Detected; half-life [17]: < 4 min; fold change (FC) [18]: 2.76; fold change (FC) [19]: 1.54; fold change (FC) [16]: 1
CCOC(=O)/C(C#N)=C/c1cccc2ccccc12	17.4	67.5	34.4	44.7	0	31.1	0	93.2	18	fold change (FC) [19]: 1.59
N#C/C(=C\c1cc2ccccc2[nH]1)C(=O)OC1CCCCC1	–	52.6	–	83.6	–	–	–	65.7	–	half-life [17]: 25 to 45 min; fold change (FC) [20]: 1.98
N#C/C(=C\c1cc2ccccc2[nH]1)C(=O)Nc1ccccc1	27.9	49.5	51.2	52	33	39.2	0	49.5	18.7	fold change (FC) [21]: 1.6; fold change (FC) [22]: 1.2; fold change (FC) [20]: 2.16 to 2.2; fold change (FC) [23]: 0.9
